Data set [1] concerns Human immunodeficiency virus 1. Briefly: Inhibitory effects on HIV-1 induced syncytium formation in C8166 cells. It counts as functional, organism-based. The conditions noted are these: Human immunodeficiency virus 1, C8166. An outline of the steps: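 C8166 cells were infected with HIV-1 RF at moi 1×10^-3 and plated at 10^5 cells/well. Compound in Me2SO was serially diluted in RPMI 1640 from 50 to 0.05 μg/mL. Cells were kept 3–4 days at 37 °C, 5% CO2, and checked daily for syncytia. Syncytia were scored against untreated infected controls, and EC50 was calculated as 50% reduction of cytopathic effect.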

In data set [2] the test system is MT4. In words: Inhibition of cytopathic effect of HIV-1 strain RF in MT-4 cell culture. It counts as functional, cell-based. As to conditions: Homo sapiens. The method, boiled down: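 MT-4 cells at 10^6 cells/mL in RPMI 1640 were infected with HIV-1 RF at moi 2×10^-3 (5×10^4 cells/well). Compound in Me2SO was diluted in 10-fold steps from 100 to 0.01 μg/mL. Cells were kept 7 days at 37 °C, 5% CO2, then given MTT for 60 min. Acidified 2-propanol was added and A540 read. EC50 for 50% inhibition of formazan conversion is the mean of duplicates; toxicity was assayed at the same concentrations.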

Data set [3] has as its target Human immunodeficiency virus type 1 protease (Human immunodeficiency virus 1, UniProt Q72874). In words: Inhibitory activity against HIV-1 Protease. The method, boiled down:
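Buffer: 20 mM MES pH 6.0, 2 M NaCl, 5 mM DTT, 2 mM EDTA. Compounds in 25% Me2SO over a concentration range. Incubated 60 min at 37 °C with shaking, then filtered; released radioactivity counted by scintillation. IC50 from duplicate means, standardized to a reference-compound control.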

The nature of data set [4]: Plasma clearance in CD rat at a dose of 5 mg/kg given intravenously. It counts as ADME, organism-based. The arrangement: dose 5 mg/kg, route intravenous. The conditions noted are these: iv. The method, boiled down:
(§1)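 Single intravenous dose in a vehicle of ethanol (10–20%), polyethyleneglycol (10%) and saline. Doses were 5 mg/kg for CD rats (n = 2 per time point), 1 mg/kg for beagles (n = 2) and 5 mg/kg for cynomolgus monkeys (n = 2). Plasma t1/2, plasma clearance and steady-state volume of distribution were derived.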

Data set [5] in a line: Plasma clearance in Beagles dog at a dose of 1 mg/kg given intravenously. As to conditions: beagle, iv. It counts as ADME, organism-based, Canis lupus familiaris. The arrangement: dose 1 mg/kg, route intravenous. The method, boiled down:
as §1

Data set [6] can be described thus: Plasma clearance in Cynomolgus monkey at a dose of 5 mg/kg given intravenously. It counts as ADME, organism-based, Macaca fascicularis. Further details: dose 5 mg/kg, route intravenous. As to conditions: iv. An outline of the steps:
as §1

Data set [7] can be described thus: Half-life in CD rat at a dose of 5 mg/kg given intravenously. It counts as ADME, organism-based. Further details: dose 5 mg/kg, route intravenous. The conditions noted are these: in vivo, iv. An outline of the steps: as §1
A short description of data set [8]: Half-life in Beagles dog at a dose of 1 mg/kg given intravenously. It counts as ADME, organism-based, Canis lupus familiaris. The arrangement: dose 1 mg/kg, route intravenous. The conditions noted are these: beagle, in vivo, iv. The method, boiled down:
as §1

Data set [9] in a line: Volume of distribution in CD rat at a dose of 5 mg/kg given intravenously. It counts as ADME, organism-based. The arrangement: dose 5 mg/kg, route intravenous. As to conditions: in vivo, iv, read-out: Distribution. The method, boiled down: as §1
A short description of data set [10]: Volume of distribution in Beagles dog at a dose of 1 mg/kg given intravenously. The arrangement: dose 1 mg/kg, route intravenous. It counts as ADME, organism-based, Canis lupus familiaris. As to conditions: beagle, in vivo, iv, read-out: Distribution. The method, boiled down: as §1
Data set [11] in a line: Volume of distribution in Cynomolgus monkey at a dose of 5 mg/kg given intravenously. It counts as ADME, organism-based, Macaca fascicularis. The arrangement: dose 5 mg/kg, route intravenous. The conditions noted are these: in vivo, iv, read-out: Distribution. The method, boiled down: as §1
The nature of data set [12]: Half-life in Cynomolgus monkey at a dose of 5 mg/kg given intravenously. It counts as ADME, organism-based, Macaca fascicularis. The arrangement: dose 5 mg/kg, route intravenous. As to conditions: in vivo, iv. An outline of the steps:
as §1

18 compounds from ChEMBL document CHEMBL1126854, “A series of penicillin derived C2-symmetric inhibitors of HIV-1 proteinase: synthesis, mode of interaction, and structure-activity relationships” (J Med Chem, 1993) can be followed below.

Some results are limits rather than exact numbers.

Turning to `Cc1cn([C@H]2C[C@H](N=[N+]=[N-])[C@@H](CO)O2)c(=O)[nH]c1=O` [ZIDOVUDINE], the concentration giving a half-maximal response (EC50) stood at 30 nM in [1] and 20 nM in data set [2].
Consider `CC1(C)S[C@H]([C@H](NC(=O)Cc2ccccn2)C(=O)NCc2ccc(Cl)cc2Cl)N[C@H]1C(=O)NCCNC(=O)[C@@H]1N[C@@H]([C@H](NC(=O)Cc2ccccn2)C(=O)NCc2ccc(Cl)cc2Cl)SC1(C)C`, for which the IC50 in [3] turned out to be 14 nM. Further, the EC50 in [1] is 240 nM; in data set [2] it was 530 nM.
In the same order, the values of `CC1(C)S[C@H]([C@H](NC(=O)Cc2ccccc2)C(=O)NCC(F)(F)F)N[C@H]1C(=O)NCCNC(=O)[C@@H]1N[C@@H]([C@H](NC(=O)Cc2ccccc2)C(=O)NCC(F)(F)F)SC1(C)C` are 4.4 nM, 220 nM and 280 nM.
In turn, `CN(C)C(=O)[C@@H](NC(=O)Cc1ccccc1)[C@@H]1N[C@@H](C(=O)NCCNC(=O)[C@@H]2N[C@@H]([C@H](NC(=O)Cc3ccccc3)C(=O)N(C)C)SC2(C)C)C(C)(C)S1` came in with an IC50 in data set [3] of 5.2 nM. Further, the EC50 in data set [1] was 1700 nM; in data set [2], 4400 nM.
In the same order, the values of `CN(C)c1ccc(CNC(=O)[C@@H](NC(=O)c2ccccc2-c2ccccc2)[C@@H]2N[C@@H](C(=O)NCCNC(=O)[C@@H]3N[C@@H]([C@H](NC(=O)c4ccccc4-c4ccccc4)C(=O)NCc4ccc(N(C)C)cc4)SC3(C)C)C(C)(C)S2)cc1` are 0.23 nM, 30 nM and < 10 nM.
On to `CCNC(=O)[C@@H](NC(=O)Cc1ccccc1)[C@@H]1N[C@@H](C(=O)NCCNC(=O)[C@@H]2N[C@@H]([C@H](NC(=O)Cc3ccccc3)C(=O)NCC)SC2(C)C)C(C)(C)S1`, for which the values for the clearance in data set [4], in data set [5] and in data set [6] were 12 mL/min, 300 mL/min and 200 mL/min, respectively. The figures for the EC50 in data set [1] and in [2] were 1100 nM and 5400 nM, respectively. For the same compound, the half-life in data set [7] is 5 h; in [8] it was 4 h; in data set [12], 1.2 h. The figures for the Vd in [9], in data set [10] and in [11] were 2.8 L, 50 L and 17 L, respectively.
On to `CC1(C)S[C@H]([C@H](NC(=O)Cc2ccccc2)C(=O)NCC2CCCCC2)N[C@H]1C(=O)NCCNC(=O)[C@@H]1N[C@@H]([C@H](NC(=O)Cc2ccccc2)C(=O)NCC2CCCCC2)SC1(C)C`, for which the half-inhibitory concentration (IC50) in [3] came to 40 nM. In addition, the half-maximal effective concentration (EC50) in data set [1] came out at 60 nM; in data set [2], 8200 nM.
In the same order, the values of `CCNC(=O)[C@@H](NC(=O)c1ccccc1-c1ccccc1)[C@@H]1N[C@@H](C(=O)NCCNC(=O)[C@@H]2N[C@@H]([C@H](NC(=O)c3ccccc3-c3ccccc3)C(=O)NCC)SC2(C)C)C(C)(C)S1` are 9.9 nM, 170 nM and 30 nM.
The like results for `CN(C)c1ccc(CNC(=O)[C@@H](NC(=O)Cc2ccccc2)[C@@H]2N[C@@H](C(=O)NCCNC(=O)[C@@H]3N[C@@H]([C@H](NC(=O)Cc4ccccc4)C(=O)NCc4ccc(N(C)C)cc4)SC3(C)C)C(C)(C)S2)cc1` were, in that order, 47 nM, 20 nM and < 10 nM.
In the same order, the values of `CCNC(=O)[C@@H](NC(=O)Cc1cccs1)[C@@H]1N[C@@H](C(=O)NCCNC(=O)[C@@H]2N[C@@H]([C@H](NC(=O)Cc3cccs3)C(=O)NCC)SC2(C)C)C(C)(C)S1` are 15 nM, 5200 nM and 27000 nM.
For the compound `CC1(C)S[C@H]([C@H](NC(=O)c2ccccc2-c2ccccc2)C(=O)NCc2ccccc2)N[C@H]1C(=O)NCCNC(=O)[C@@H]1N[C@@H]([C@H](NC(=O)c2ccccc2-c2ccccc2)C(=O)NCc2ccccc2)SC1(C)C`, in [3], the half-maximal inhibitory concentration (IC50) amounted to 7.5 nM. Further, the EC50 in data set [1] is 130 nM; in [2], 110 nM.
As to `CC1(C)S[C@H]([C@H](NC(=O)Cc2ccccc2)C(=O)NCc2ccccc2)N[C@H]1C(=O)NCCNC(=O)[C@@H]1N[C@@H]([C@H](NC(=O)Cc2ccccc2)C(=O)NCc2ccccc2)SC1(C)C`, the EC50 in [1] came to 60 nM; in data set [2], 290 nM.
In [3], `CCNC(=O)[C@@H](NS(=O)(=O)Cc1ccccc1)[C@@H]1N[C@@H](C(=O)NCCNC(=O)[C@@H]2N[C@@H]([C@H](NS(=O)(=O)Cc3ccccc3)C(=O)NCC)SC2(C)C)C(C)(C)S1` showed a concentration for half-maximal inhibition (IC50) of 58 nM. In addition, the concentration for a half-maximal effect (EC50) in data set [1] came out at 13000 nM; in data set [2], 32000 nM.
With `CC1(C)S[C@H]([C@H](NC(=O)Cc2ccccn2)C(=O)NCc2ccccc2)N[C@H]1C(=O)NCCNC(=O)[C@@H]1N[C@@H]([C@H](NC(=O)Cc2ccccn2)C(=O)NCc2ccccc2)SC1(C)C`, in data set [3], the IC50 came to 0.55 nM. Also, the EC50 in data set [2] was > 10000 nM.
For `CC(C)(C)NC(=O)[C@@H]1C[C@@H]2CCCC[C@@H]2CN1C[C@@H](O)[C@H](Cc1ccccc1)NC(=O)[C@H](CC(N)=O)NC(=O)c1ccc2ccccc2n1`, the EC50 was 0.6 nM in data set [1] and 4 nM in [2].
For the compound `CCNC(=O)[C@@H](NC(=O)CCc1ccccc1)[C@@H]1N[C@@H](C(=O)NCCNC(=O)[C@@H]2N[C@@H]([C@H](NC(=O)CCc3ccccc3)C(=O)NCC)SC2(C)C)C(C)(C)S1`, inhibition in data set [3] was half-maximal at 2.4 nM (IC50). For the same compound, the EC50 in data set [1] came to 60 nM; in data set [2], 3900 nM.
The like results for `CC1(C)S[C@H]([C@H](NC(=O)Cc2ccccc2)C(=O)N2CCCCC2)N[C@H]1C(=O)NCCNC(=O)[C@@H]1N[C@@H]([C@H](NC(=O)Cc2ccccc2)C(=O)N2CCCCC2)SC1(C)C` were, in that order, 6.9 nM, 230 nM and 1800 nM.
As to `CC1(C)S[C@H]([C@H](NC(=O)Cc2ccccc2)C(=O)NCc2ccccn2)N[C@H]1C(=O)NCCNC(=O)[C@@H]1N[C@@H]([C@H](NC(=O)Cc2ccccc2)C(=O)NCc2ccccn2)SC1(C)C`, the half-maximal inhibitory concentration (IC50) in data set [3] was 11 nM. The same compound returned a concentration for a half-maximal effect (EC50) in data set [2] of 80000 nM.
